Here are results for two compounds from PMC4828293 (Bioorganic & medicinal chemistry, 2015).

For orientation: GI50 means the concentration giving 50% growth inhibition. A word on the IC50: it is the midpoint of a concentration-inhibition curve.

In one data set the test system is NCI-H460 (lung). As to the kind of experiment: SRB cytotoxicity assay, NCI-H460. The format is cell-based, human. Particulars: read-out: GI50 (μM) SRB assay NCI-H460; NCI-H460, 48 h, average of n ≥ 3. In short, it runs like this: (§1)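 Serial dilutions of the test compound were added to the cells for 48 h. Cells were then fixed with trichloroacetic acid, washed, dried and stained with sulforhodamine B. The dye was solubilised and read at 540 nm, normalised to 630 nm.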
In general terms: The SRB assay estimates cell density from bound dye.

The target in data set [1] is purified bovine brain tubulin (Bos taurus, UniProt P81947+Q6B856). The conditions noted are these: read-out: Inhibition of tubulin polymerization IC50 (μM) ± SD; cited from earlier work.
Data set [2] concerns MDA-MB-231-luc orthotopic human tumor xenografts. The experiment in a line: In vivo dynamic bioluminescence imaging. Also noted: species or system SCID mice. The procedure, abridged:
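Female SCID mice carried orthotopic mammary fat pad tumors grown from […] MDA-MB-231-Luc cells (stable lentiviral firefly luciferase) in 30% Matrigel, used at about 5 mm diameter. Under 2% isoflurane in O2, mice received D-luciferin 120 mg/kg in saline SC at the fore-back neck, and BLI images were taken over 35 min. The test compound (20, 30 or 40 mg/kg), saline, or CA4P 120 mg/kg was given IP immediately after baseline. BLI was repeated with fresh luciferin at 4 and 24 h, and light intensity-time curves were analysed.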

The next data set relates to SK-OV-3 (ovarian). As to the kind of experiment: SRB cytotoxicity assay, SK-OV-3. The format is cell-based, human. Particulars: read-out: GI50 (μM) SRB assay SK-OV-3; SK-OV-3, 48 h, average of n ≥ 3. The procedure, abridged:
as §1

The next data set relates to DU-145 (prostate). As to the kind of experiment: SRB cytotoxicity assay, DU-145. Type of data set: cell-based, human. Particulars: read-out: GI50 (μM) SRB assay DU-145; DU-145, 48 h, average of n ≥ 3. The procedure, abridged:
as §1

The test system of data set [3] is breast tumor bearing SCID mice. As to the kind of experiment: Acute toxicity in breast tumor bearing SCID mice. The conditions noted are these: IP administration of saline solutions, doses up to 40 mg/kg. Type of data set: in vivo.

Entries after “also recorded” stand apart in the source; their conditions may differ.

Sequence of purified bovine brain tubulin (P81947 whole entry): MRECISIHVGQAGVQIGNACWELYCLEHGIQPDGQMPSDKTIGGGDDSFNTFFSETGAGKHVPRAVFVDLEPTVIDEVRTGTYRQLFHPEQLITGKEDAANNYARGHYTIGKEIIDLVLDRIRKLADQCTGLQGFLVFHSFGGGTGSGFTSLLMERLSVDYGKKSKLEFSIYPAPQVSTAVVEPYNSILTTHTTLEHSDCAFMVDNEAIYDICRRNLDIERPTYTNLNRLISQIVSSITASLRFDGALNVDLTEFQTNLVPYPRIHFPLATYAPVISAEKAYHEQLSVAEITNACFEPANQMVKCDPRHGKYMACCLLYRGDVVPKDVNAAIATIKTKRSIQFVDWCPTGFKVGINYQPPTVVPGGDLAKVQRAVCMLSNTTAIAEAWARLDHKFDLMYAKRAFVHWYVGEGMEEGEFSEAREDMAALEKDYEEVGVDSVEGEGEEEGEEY
Sequence of purified bovine brain tubulin (Q6B856 whole entry): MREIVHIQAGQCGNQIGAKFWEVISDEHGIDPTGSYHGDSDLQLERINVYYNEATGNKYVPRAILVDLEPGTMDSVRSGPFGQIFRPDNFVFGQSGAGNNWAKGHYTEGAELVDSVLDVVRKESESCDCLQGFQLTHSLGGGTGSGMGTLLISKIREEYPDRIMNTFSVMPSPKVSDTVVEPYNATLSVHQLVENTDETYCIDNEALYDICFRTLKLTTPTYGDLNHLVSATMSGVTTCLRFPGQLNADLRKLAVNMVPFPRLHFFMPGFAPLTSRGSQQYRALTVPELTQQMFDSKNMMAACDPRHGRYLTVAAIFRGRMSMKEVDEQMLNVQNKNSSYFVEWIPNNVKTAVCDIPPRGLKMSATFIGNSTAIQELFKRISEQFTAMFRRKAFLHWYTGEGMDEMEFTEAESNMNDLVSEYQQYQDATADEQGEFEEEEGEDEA

Consider `COc1ccc(/C=C\c2cc(OC)c(OC)c(OC)c2)cc1OP(=O)(O)O` [CA4P, combretastatin A-4P, reference compound], for which the GI50 in the data set with NCI-H460 (lung) worked out at 0.00194 µM; in the data set on SK-OV-3 (ovarian), 0.00119 µM; with DU-145 (prostate), 0.00323 µM. Besides, the IC50 in data set [1] is over 40 µM. For the same compound, the “reduction of BLI signal / light emission” value in data set [2] (CA4P 120 mg/kg IP in saline, 4 h) was “greater than 90%”. For the same compound, the “reduction of BLI signal (remained depressed)” value in data set [2] (CA4P 120 mg/kg IP in saline, after 24 h) is on record as over 75%.
On to `COc1cc(C2CCCCc3c2ccc(OC)c3OP(=O)([O-])[O-])cc(OC)c1OC.[Na+].[Na+]` (centres unmarked) [Compound 73, 2-Methoxy-5-(3′,4′,5′-trimethoxyphenyl)-6,7,8,9-tetrahydro-5H-benzo[7]annulen-1-yl disodium phosphate], for which the GI50 with NCI-H460 (lung) came out at 0.145 µM; in the data set with SK-OV-3 (ovarian), 0.357 µM; with DU-145 (prostate), 0.753 µM. In addition, in data set [3], the “acute toxicity over 24 h” value is recorded as “no obvious acute toxicity”. For the same compound, the “effect on light emission (dynamic BLI)” value in data set [2] (30 mg/kg, 4 h after administration) is on record as “modest effect”. The “reduction of the emitted BLI signal” value in data set [2] (40 mg/kg IP in saline, 4 h after administration) is on record as “about 50%”. The BLI signal recovery result in data set [2] (20, 30 or 40 mg/kg IP, within 24 h) is “generally returned to its original level; also recorded: substantial recovery”. Further, the “reduction of BLI signal” value in data set [2] (20 or 30 mg/kg IP in saline, 4 h after administration) is given as “modest reduction”.
